ChEMBL document CHEMBL1154814, “Synthesis and antimicrobial activities of 3-O-alkyl analogues of (+)-catechin: improvement of stability and proposed action mechanism” (Eur J Med Chem, 2010)
Values after ≈ are worked out from the molar mass of the structure shown.

Key:
Staphylococcus aureus = test: Antibacterial activity against Staphylococcus aureus ATCC 25923 after 24 hrs by NCCLS method; assay type: functional; details: ATCC 25923, 24 h
Summary of the method: (§1)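 Agar dilution on Mueller Hinton agar. Overnight cultures on soybean casein digest agar at 37 °C were adjusted to 0.5 McFarland, then diluted 10-fold to 1.2 × 10^7 CFU/mL. 10 µL of each culture was spotted, incubated at 35 °C for 24 h. MIC taken as the lowest concentration preventing growth. Triplicates.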

Proteus mirabilis = test: Antibacterial activity against Proteus mirabilis ATCC 27853 after 24 hrs by NCCLS method; assay type: functional; summary of the method: as §1
Micrococcus luteus = test: Antibacterial activity against Micrococcus luteus ATCC 10240 after 24 hrs by NCCLS method; assay type: functional; details: ATCC 10240, 24 h; summary of the method: as §1
Candida tropicalis = test: Antifungal activity against Candida tropicalis IFO 10241 after 24 to 72 hrs by NCCLS method; assay type: functional
Summary of the method: (§2)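 Yeasts were grown overnight on Sabouraud dextrose agar at 35 °C and adjusted in saline to 0.5 McFarland (1.0–5.0 × 10^6 cells/mL). This stock was diluted 1:100 then 1:20 to 5.0 × 10^2–2.5 × 10^3 cells/mL. Tubes were incubated at 35 °C for 48 h in ambient air. MIC taken as the lowest concentration preventing growth. Triplicates.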

Escherichia coli [1] = test: Antibacterial activity against Escherichia coli ATCC 25922 after 24 hrs by NCCLS method; assay type: functional; details: ATCC 25922, 24 h; summary of the method: as §1
Enterococcus faecalis = test: Antibacterial activity against Enterococcus faecalis ATCC 29212 after 24 hrs by NCCLS method; assay type: functional; details: ATCC 29212, 24 h; summary of the method: as §1
[2] = system: Staphylococcus epidermidis; test: Antibacterial activity against Staphylococcus epidermidis ATCC 0155 after 24 hrs by NCCLS method; assay type: functional; details: ATCC 0155, 24 h; summary of the method: as §1
Escherichia coli [3] = test: Antibacterial activity against Escherichia coli ATCC 10536 after 24 hrs by NCCLS method; assay type: functional; details: ATCC 10536, 24 h; summary of the method: as §1
Bacillus subtilis = test: Antibacterial activity against Bacillus subtilis ATCC 6633 after 24 hrs by NCCLS method; assay type: functional; details: ATCC 6633, 24 h; summary of the method: as §1
Pichia kudriavzevii = test: Antifungal activity against Candida krusei IFO 1664 after 24 to 72 hrs by NCCLS method; assay type: functional; summary of the method: as §2
Clavispora lusitaniae = test: Antifungal activity against Candida lusitaniae ATCC 42720 after 24 to 72 hrs by NCCLS method; assay type: functional; summary of the method: as §2
Klebsiella pneumoniae = test: Antibacterial activity against Klebsiella pneumoniae ATCC 10031 after 24 hrs by NCCLS method; assay type: functional; details: ATCC 10031, 24 h; summary of the method: as §1
Candida albicans = test: Antifungal activity against Candida albicans ATCC 10231 after 24 to 72 hrs by NCCLS method; assay type: functional; summary of the method: as §2
[4] = Chemical stability in PBS buffer at pH 7.4 assessed as compound remaining after 16 hrs by HPLC; assay type: physicochemical; details: read-out: Stability
Summary of the method: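 Compound at 200 µM in 1% DMSO / 50 mM PBS, pH 7.4, incubated at 37 °C without cells; pH was checked before and after. Samples went onto a C-18 HPLC column (35/65 CH3CN/H2O, 1 mL/min, column at 37 °C). Percent remaining was taken from peak integration against an internal standard at 254 nm.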

[5] = Drug uptake assessed as incorporation into egg phosphatidylcholine liposome by HPLC; assay type: ADME; details: artificial membrane
Summary of the method: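 Egg PC liposomes were diluted 10-fold in PBS, untrapped glucose was removed by centrifugation, and lipid was adjusted to 1 mg/mL. Compound in ethanol was added to final 50 µM with 10% ethanol. Percent incorporated into bilayers was derived from HPLC peak integration of compound left in solution.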

Row | MIC (Staphylococcus aureus) [µg/mL] | MIC (Proteus mirabilis) [µg/mL] | MIC (Micrococcus luteus) [µg/mL] | MIC (Candida tropicalis) [µg/mL] | MIC (Escherichia coli [1]) [µg/mL] | MIC (Enterococcus faecalis) [µg/mL] | MIC [2] [µg/mL] | MIC (Escherichia coli [3]) [µg/mL] | MIC (Bacillus subtilis) [µg/mL] | MIC (Pichia kudriavzevii) [µg/mL] | MIC (Clavispora lusitaniae) [µg/mL] | MIC (Klebsiella pneumoniae) [µg/mL] | MIC (Candida albicans) [µg/mL] | remaining at 16 h [4] [%] | Drug uptake [5] | SMILES
1 | 64 (≈ 193 µM) | > 128 | 32 (≈ 96.3 µM) | > 128 | > 128 | 64 (≈ 193 µM) | 64 (≈ 193 µM) | > 128 | 128 (≈ 385 µM) | > 128 | > 128 | > 128 | > 128 |  |  | CCCO[C@H]1Cc2c(O)cc(O)cc2O[C@@H]1c1ccc(O)c(O)c1
2 |  |  |  |  |  |  |  |  |  |  |  |  |  | 75 |  | CCCCCCCCCC(=O)O[C@H]1Cc2c(O)cc(O)cc2O[C@@H]1c1ccc(O)c(O)c1
3 |  |  |  |  |  |  |  |  |  |  |  |  |  | > 90 | 100% | CCCCCCCCCCO[C@H]1Cc2c(O)cc(O)cc2O[C@@H]1c1ccc(O)c(O)c1
4 |  |  |  |  |  |  |  |  |  |  |  |  |  |  | 100% | CCCCCCCCCCCCO[C@H]1Cc2c(O)cc(O)cc2O[C@@H]1c1ccc(O)c(O)c1
5 | 32 (≈ 68 µM) |  | 16 (≈ 34 µM) | 128 (≈ 272 µM) | > 128 | 64 (≈ 136 µM) | 32 (≈ 68 µM) | 64 (≈ 136 µM) | 32 (≈ 68 µM) | 128 (≈ 272 µM) | 64 (≈ 136 µM) | 128 (≈ 272 µM) | 64 (≈ 136 µM) |  |  | COc1cc(CO[C@H]2Cc3c(O)cc(O)cc3O[C@@H]2c2ccc(O)c(O)c2)cc(OC)c1OC
6 |  |  |  |  |  |  |  |  |  |  |  |  |  |  | 100% | CCCCCCO[C@H]1Cc2c(O)cc(O)cc2O[C@@H]1c1ccc(O)c(O)c1
7 |  |  |  |  |  |  |  |  |  |  |  |  |  |  | 100% | CCCCCCCCO[C@H]1Cc2c(O)cc(O)cc2O[C@@H]1c1ccc(O)c(O)c1
8 |  |  |  |  |  |  |  |  |  |  |  |  |  |  | 100% | CCCCCCCCCCCCCCO[C@H]1Cc2c(O)cc(O)cc2O[C@@H]1c1ccc(O)c(O)c1
9 |  |  |  |  |  |  |  |  |  |  |  |  |  |  | 100% | CCCCCCCCCCCCCCCCO[C@H]1Cc2c(O)cc(O)cc2O[C@@H]1c1ccc(O)c(O)c1
10 | 64 (≈ 168 µM) | 128 (≈ 336 µM) | 32 (≈ 84.1 µM) | > 128 | > 128 | 32 (≈ 84.1 µM) | 64 (≈ 168 µM) | > 128 | 64 (≈ 168 µM) | > 128 | > 128 | 128 (≈ 336 µM) | > 128 |  |  | Oc1cc(O)c2c(c1)O[C@H](c1ccc(O)c(O)c1)[C@@H](OCc1ccccc1)C2
11 | > 128 | > 128 | > 128 | > 128 | > 128 | > 128 | > 128 | > 128 | > 128 | > 128 | > 128 | > 128 | > 128 |  |  | Oc1cc(O)c2c(c1)O[C@H](c1ccc(O)c(O)c1)[C@H](O)C2 [(-)-EPICATECHIN]
12 | > 128 | > 128 | > 128 | > 128 | > 128 | > 128 | > 128 | > 128 | > 128 | > 128 | > 128 | > 128 | > 128 |  |  | Oc1cc(O)c2c(c1)O[C@H](c1ccc(O)c(O)c1)[C@@H](O)C2 [CIANIDANOL]
13 | > 128 | > 128 | > 128 | > 128 | > 128 | > 128 | > 128 | > 128 | > 128 | > 128 | > 128 | > 128 | > 128 |  |  | O=C(O[C@@H]1Cc2c(O)cc(O)cc2O[C@@H]1c1ccc(O)c(O)c1)c1cc(O)c(O)c(O)c1 [EPICATECHIN GALLATE]
14 |  |  |  | 0.06 (≈ 0.085 µM) |  |  |  |  |  | 0.25 (≈ 0.354 µM) | 0.125 (≈ 0.177 µM) |  | 0.06 (≈ 0.085 µM) |  |  | CCC(C)n1ncn(-c2ccc(N3CCN(c4ccc(OCC5COC(Cn6cncn6)(c6ccc(Cl)cc6Cl)O5)cc4)CC3)cc2)c1=O (configuration not stated) [ITRACONAZOLE]

Row | SMILES | MIC (Staphylococcus aureus) [µg/mL] | MIC (Proteus mirabilis) [µg/mL] | MIC (Micrococcus luteus) [µg/mL] | MIC (Candida tropicalis) [µg/mL] | MIC (Escherichia coli [1]) [µg/mL] | MIC (Enterococcus faecalis) [µg/mL] | MIC [2] [µg/mL] | MIC (Escherichia coli [3]) [µg/mL] | MIC (Bacillus subtilis) [µg/mL] | MIC (Pichia kudriavzevii) [µg/mL] | MIC (Clavispora lusitaniae) [µg/mL] | MIC (Klebsiella pneumoniae) [µg/mL] | MIC (Candida albicans) [µg/mL] | remaining at 16 h [4] [%] | Drug uptake [5]
15 | C[C@@H]1[C@H](O)[C@@H](C)/C=C/C=C/C=C/C=C/C=C/C=C/C=C/[C@H](O[C@@H]2O[C@H](C)[C@@H](O)[C@H](N)[C@@H]2O)C[C@@H]2O[C@](O)(C[C@@H](O)C[C@@H](O)[C@H](O)CC[C@@H](O)C[C@@H](O)CC(=O)O[C@H]1C)C[C@H](O)[C@H]2C(=O)O [AMPHOTERICIN B] |  |  |  | 0.5 (≈ 0.541 µM) |  |  |  |  |  | 0.5 (≈ 0.541 µM) | 0.5 (≈ 0.541 µM) |  | 0.25 (≈ 0.271 µM) |  | 
16 | O=C(O)c1cn(C2CC2)c2cc(N3CCNCC3)c(F)cc2c1=O [CIPROFLOXACIN] | 0.25 (≈ 0.754 µM) | 0.125 (≈ 0.377 µM) | < 0.06 |  |  | 0.5 (≈ 1.51 µM) | 0.25 (≈ 0.754 µM) |  | < 0.06 |  |  | < 0.06 |  |  | 
17 | Oc1cc(O)c2c(c1)O[C@H](c1cc(O)c(O)c(O)c1)[C@H](O)C2 [EPIGALLOCATECHIN] | > 128 | > 128 | > 128 | > 128 | > 128 | > 128 | > 128 | > 128 | > 128 | > 128 | > 128 | > 128 | > 128 |  | 
18 | O=C(O[C@@H]1Cc2c(O)cc(O)cc2O[C@@H]1c1cc(O)c(O)c(O)c1)c1cc(O)c(O)c(O)c1 [EPIGALOCATECHIN GALLATE] | > 128 | > 128 | 32 (≈ 69.8 µM) | > 128 | > 128 | > 128 | 128 (≈ 279 µM) | > 128 | > 128 | > 128 | > 128 | > 128 | > 128 | 15 | Not Active
19 | NC[C@H]1O[C@H](O[C@H]2[C@H](O)[C@@H](O[C@H]3O[C@H](CO)[C@@H](O)[C@H](N)[C@H]3O)[C@H](N)C[C@@H]2N)[C@H](O)[C@@H](O)[C@@H]1O.O=S(=O)(O)O [KANAMYCIN SULFATE] | 16 | 32 | 8 |  | 8 | 32 | 4 | 8 | 2 |  |  | 64 |  |  | 
